In article PMC9998565 (Clinical Pharmacokinetics, 2023):

Key:
[1] = test system: patients with pulmonary arterial hypertension; details: 12 weeks, riociguat 1.0–2.5 mg with sildenafil 20 mg three times daily; cited from earlier work
[2] = cited from earlier work
healthy subjects = details: cited from earlier work
[3] = Vericiguat pharmacokinetics in plasma; assay type: in vivo, human
In short: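 Test compound was 10 mg once daily after breakfast. Lithium-heparin plasma was sampled pre-dose and at 0.5–15 h on days 12–15, plus 24 h on day 16. A labelled internal standard was added, then automated acetonitrile/ammonium acetate/formic acid precipitation and validated LC. QC accuracy was 93.88–101.33% and CV 1.24–2.58%; storage was −20 °C, analysis within 36 days. Log AUC(0–24) and Cmax were analysed by ANOVA (administration, subject).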

[4] = test system: healthy white male volunteers; test: Hemodynamic profile; assay type: in vivo, human
In short: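 Healthy men took test compound 10 mg or placebo once daily for 16 days, with a second test compound (25, 50, 100 mg) ~2 h later on days 13–15. After 15 min supine, seated then standing (2 min) SBP, DBP and HR were taken from 1.25 to ~5 h post-dose on days 0 and 12–15. Baseline was the mean of four seated pre-co-dose values. ANCOVA was run per dose; standing data were descriptive.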

[5] = test system: healthy white male volunteers; test: Safety and tolerability; assay type: in vivo, human
In short: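 Safety covered AEs, coded by MedDRA 19.0; an AE counted as treatment-emergent if it began or worsened from first dose to 30 days post-treatment, and investigators judged relatedness. Fasting haematology, chemistry, coagulation and urinalysis were collected at screening, pre-dose days 0 and 12–15, day 16 and follow-up. Vital signs and ECGs were taken after 15 min supine rest, pre-dose and 5.5 h post-dose (day 12 pre-dose only). All dosed subjects were included.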

[6] = test system: patients with HF with reduced ejection fraction; details: vericiguat 10 mg once daily; cited from earlier work
[7] = Sildenafil pharmacokinetics in plasma; assay type: in vivo, human
In short: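 For the co-administered compound, plasma (EDTA K3) was drawn 3, 4, 6, 8, 12 and 24 h after test compound/placebo on days 13–15, with dosing at 2 h. Processing used a deuterated internal standard and methyl tert-butyl ether liquid-liquid extraction, then a validated LC assay. Samples were stored at −20 °C and analysed within 38 days. Log AUC(0–22) and Cmax went through ANOVA per dose; the test/placebo ratio was given with 90% CIs.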

[8] = ANCOVA, day 14, both groups + sildenafil 50 mg
[9] = during treatment with sildenafil, days 13–15
[10] = whole study, both groups also received sildenafil on days 13–15

COC(=O)N(C)c1c(N)nc(-c2nn(Cc3ccccc3F)c3ncccc23)nc1N [riociguat]
Standing SBP after dosing lower than with placebo [1]: approximately 10 mmHg | Cmax at (time after intake) [2]: 1 to 1.5 h | Half-life [2]: 7 to 12 h

COC(=O)Nc1c(N)nc(-c2nn(Cc3ccccc3F)c3ncc(F)cc23)nc1N [Vericiguat]
Increases in HR (healthy subjects; healthy subjects, vericiguat 5–15 mg over several days): 4–10 bpm | Effect of co-administration of sildenafil on vericiguat pharmacokinetics ([3]; sildenafil 25–100 mg): did not affect | Time at which vericiguat Cmax values were reached post-administration ([3]; vericiguat 10 mg once daily, days 12–15): about 3 h | Change in seated HR, LS mean difference ‘vericiguat-placebo’ ([4]; ANCOVA, day 13, both groups + sildenafil 25 mg): 0.96 bpm | Change in seated HR, LS mean difference ‘vericiguat-placebo’ [4, 8]: 0.81 bpm | Change in seated SBP, LS mean difference ‘vericiguat-placebo’ [4, 8]: 1.36 mmHg | Change in seated HR, LS mean difference ‘vericiguat-placebo’ ([4]; ANCOVA, day 15, both groups + sildenafil 100 mg): 1.38 bpm | Maximum SBP when seated or standing ([4]; day 0): 143 mmHg | Minimum SBP when standing ([4]; day 0): 97 mmHg | Standing HR ([4]; day 0): 54–108 bpm | Maximum SBP when seated or standing ([4]; day 12): 141 mmHg | Minimum SBP when standing ([4]; day 12): 93 mmHg | Standing HR ([4]; day 12): 53–102 bpm | Range of standing HR values ([4]; day 13, with sildenafil 25 mg): 54–114 bpm | Range of standing HR values ([4]; day 14, with sildenafil 50 mg): 54–119 bpm | Range of standing HR values ([4]; day 15, with sildenafil 100 mg): 53–127 bpm | Minimum standing SBP ([4]; days 13–15, with sildenafil): 81–91 mmHg | TEAEs of mild intensity ([5]; by treatment group, whole study): 81.3% | Subjects with dyspepsia (TEAE) ([5]; days 0–12, vericiguat group): 25.0% | Subjects with gastrointestinal disorders (TEAE) ([5]; days 0–12, vericiguat group): 31.3% | Subjects with head discomfort (TEAE) [5, 9]: up to 13.3% | Subjects with headache (TEAE) [5, 9]: up to 21.4% | Effects on ECG parameters, including the QT interval ([5]; in vivo): no relevant effects | Subjects reporting at least one TEAE [5, 10]: All subjects | Subjects with at least one sildenafil-related TEAE [5, 10]: 87.5% | Subjects with at least one vericiguat-related TEAE [5, 10]: 62.5% | Composite endpoint of death from cardiovascular causes or hospitalization for HF, hazard ratio [6]: 0.90 | Half-life [2]: 20 to 30 h | Onset (time after intake) ([2]; intake with food as recommended): ~ 4 h | Time to achieve maximum plasma concentration (Cmax) ([2]; steady state, after intake): approximately 4 h

CCCc1nn(C)c2c(=O)[nH]c(-c3cc(S(=O)(=O)N4CCN(C)CC4)ccc3OCC)nc12 [Sildenafil]
Increase in sildenafil AUC(0–22), vericiguat group compared with placebo group ([7]; across sildenafil 25–100 mg): 13–22% | Increase in sildenafil Cmax, vericiguat group compared with placebo group ([7]; across sildenafil 25–100 mg): 14–20% | Increase in sildenafil AUC(0–22) with co-administration of vericiguat ([7]; sildenafil 25 mg): 22.4% | Increase in sildenafil Cmax with co-administration of vericiguat ([7]; sildenafil 25 mg): 14.2% | Increase in sildenafil AUC(0–22) with co-administration of vericiguat ([7]; sildenafil 50 mg): 17.1% | Increase in sildenafil Cmax with co-administration of vericiguat ([7]; sildenafil 50 mg): 20.4% | Increase in sildenafil AUC(0–22) with co-administration of vericiguat ([7]; sildenafil 100 mg): 13.0% | Increase in sildenafil Cmax with co-administration of vericiguat ([7]; sildenafil 100 mg): 17.1% | Time required to achieve the geometric mean Cmax of sildenafil ([7]; sildenafil 100 mg, day 15, co-administered with vericiguat): 2 h | Time required to achieve the geometric mean Cmax of sildenafil ([7]; sildenafil 100 mg, day 15, with placebo): 1 h | Increase in sildenafil exposure when co-administered with vericiguat ([7]; sildenafil 25–100 mg): ≤ 22% | Mean maximum decrease in DBP (healthy subjects; healthy volunteers): 5.3 mmHg | Mean maximum decrease in SBP (healthy subjects; healthy volunteers): 8.3 mmHg | Dose dependency of BP-reducing effect ([4]; 25, 50, 100 mg, placebo group): no clear dose dependency | Mean decreases from baseline in BP ([4]; after single doses of sildenafil on days 13–15, placebo group): ≤ 5.3 mmHg | Mean maximum decreases in BP ([4]; days 13–15, placebo group): ≤ 11.0 mmHg | Terminal half-life [2]: about 4 h | Time to achieve Cmax [2]: 1 to 2 h
